Results published in ChEMBL document CHEMBL1154089, “Novel N-(3-carboxyl-9-benzyl-beta-carboline-1-yl)ethylamino acids: synthesis, anti-tumor evaluation, intercalating determination, 3D QSAR analysis and docking investigation” (Eur J Med Chem, 2009).

Experiments:
CCRF S-180 [1] = experiment: Antitumor activity against mouse S180 cells xenografted in ICR mouse assessed as inhibition of tumor growth at 89 umol/kg, ip administered 24 hrs after tumor implantation once daily for 7 consecutive days measured after 24 hrs last post dose; type: functional; settings: CCRF S-180, ip
Method in brief: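 S180 solid tumors in male ICR mice (10–12 weeks), 1 × 10^7 cells s.c. at the right armpit. Mice randomized at 24 h, n = 12 per group, and dosed i.p. daily in 0.2 ml 0.9% saline for 7 days. Tumors weighed 24 h after the final dose. Inhibition (%) = [(A − B)/A] × 100, where A is the mean tumor weight of saline controls and B is the mean of the treated group.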

[2] = Cytotoxicity against human H1299 cells after 48 hrs by MTT assay; type: functional, cell-based; settings: NCI-H1299, 48 h
Method in brief: (§1)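 Cells grown in DMEM or RPMI-1640 with 10% FBS plus penicillin/streptomycin. Seeded at 5 × 10^4 cells/ml and given 4 h at 37 °C in 5% CO2 before the medium was replaced with compound (0.1–400 µM, DMSO vehicle; vehicle control 1% DMSO). After 48 h, MTT added (final 0.5 mg/ml) for 4 h. Formazan dissolved in DMSO and read at 570 nm. IC50 is the concentration giving 50% growth inhibition.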

CCRF S-180 [3] = experiment: Antitumor activity against mouse S180 cells xenografted in ICR mouse assessed as decrease in tumor weight at 89 umol/kg, ip administered 24 hrs after tumor implantation once daily for 7 consecutive days measured after 24 hrs last post dose; type: functional
Method in brief: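 Male ICR mice, 10–12 weeks old. Solid tumors from 1 × 10^7 viable S180 ascites cells in 0.2 ml 0.9% saline, injected s.c. at the right armpit. Random allocation at 24 h, 12 per group. Dosed i.p. daily in 0.2 ml 0.9% saline for 7 days. Saline-only negative control; cytarabine 89 µmol/kg positive control. Tumors excised and weighed 24 h after the last dose. ANOVA used for statistics.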

HeLa = experiment: Cytotoxicity against human HeLa cells after 48 hrs by MTT assay; type: functional, cell-based; method in brief: as §1
Mus musculus [4] = experiment: Toxicity in mouse S180 cells xenografted in ICR mouse assessed as spleen index at 89 umol/kg, ip administered 24 hrs after tumor implantation once daily for 7 consecutive days measured after 24 hrs last post dose; type: organism-based, CCRF S-180; settings: in vivo
Method in brief: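 S180-bearing male ICR mice (n = 12) received 89 µmol/kg i.p. daily in 0.2 ml saline for 7 days. Killed under ether 24 h after the last dose; spleens excised and weighed. Spleen index given as mean ± SD, […] body weight.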

Mus musculus [5] = experiment: Toxicity in mouse S180 cells xenografted in ICR mouse assessed as increase in body weight at 89 umol/kg, ip administered 24 hrs after tumor implantation once daily for 7 consecutive days measured after 24 hrs last post dose; type: organism-based, CCRF S-180; settings: in vivo
Method in brief: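 S180-bearing male ICR mice, n = 12 per group, given 89 µmol/kg i.p. daily in 0.2 ml 0.9% saline for 7 days, starting 24 h after s.c. implantation. Animals weighed daily. Result expressed as body-weight increase from the start of treatment, in g, mean ± SD.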

HepG2 = experiment: Cytotoxicity against human HepG2 cells after 48 hrs by MTT assay; type: functional, cell-based; settings: HepG2, 48 h; method in brief: as §1
HL-60 = experiment: Cytotoxicity against human HL60 cells after 48 hrs by MTT assay; type: functional, cell-based; settings: HL-60, 48 h; method in brief: as §1
[6] = Cytotoxicity against human MES-SA cells after 48 hrs by MTT assay; type: functional, cell-based; method in brief: as §1
Mus musculus [7] = experiment: Toxicity in ICR mouse assessed as twitch at > 500 mg/kg, ip after 7 days; type: organism-based; parameters: dose 500 mg/kg, route intraperitoneal; settings: in vivo, 168 h
Method in brief: (§2)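 Mice fasted overnight with free access to water, then given a single i.p. injection of 150, 300 or 500 mg/kg in 0.2 ml of 0.9% saline. Groups of 12 (six male, six female). Animals were watched continuously for up to 7 days for abnormal behaviour (tremor, twitch, jumping, tetanus, supination) or death. They were sacrificed on day 7, and heart, liver and kidneys were checked macroscopically. LD50 was estimated graphically.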

Mus musculus [8] = experiment: Toxicity in ICR mouse assessed as supination at > 500 mg/kg, ip after 7 days; type: organism-based; parameters: dose 500 mg/kg, route intraperitoneal; settings: in vivo, 168 h; method in brief: as §2
Mus musculus [9] = experiment: Toxicity in ICR mouse assessed as death at > 500 mg/kg, ip after 7 days; type: organism-based; parameters: dose 500 mg/kg, route intraperitoneal; settings: in vivo, 168 h; method in brief: as §2
Mus musculus [10] = experiment: Toxicity in ICR mouse assessed as heart necropsy at > 500 mg/kg, ip after 7 days; type: organism-based; parameters: dose 500 mg/kg, route intraperitoneal; settings: in vivo, 168 h; method in brief: as §2
Mus musculus [11] = experiment: Toxicity in ICR mouse assessed as kidneys necropsy at > 500 mg/kg, ip after 7 days; type: organism-based, Kidney; parameters: dose 500 mg/kg, route intraperitoneal; settings: in vivo, 168 h; method in brief: as §2
Mus musculus [12] = experiment: Toxicity in ICR mouse assessed as jumping at > 500 mg/kg, ip after 7 days; type: organism-based; parameters: dose 500 mg/kg, route intraperitoneal; settings: in vivo, 168 h; method in brief: as §2
Mus musculus [13] = experiment: Toxicity in ICR mouse assessed as liver necropsy at > 500 mg/kg, ip after 7 days; type: organism-based; parameters: dose 500 mg/kg, route intraperitoneal; settings: in vivo, 168 h; method in brief: as §2
Mus musculus [14] = experiment: Toxicity in ICR mouse assessed as tetanus at > 500 mg/kg, ip after 7 days; type: organism-based; parameters: dose 500 mg/kg, route intraperitoneal; settings: in vivo, 168 h; method in brief: as §2
Mus musculus [15] = experiment: Toxicity in ICR mouse assessed as tremor at > 500 mg/kg, ip after 7 days; type: organism-based; parameters: dose 500 mg/kg, route intraperitoneal; settings: in vivo, 168 h; method in brief: as §2

SMILES	inhibition in vivo at 89 µmol/kg (CCRF S-180 [1])	IC50 [2]	Activity (CCRF S-180 [3])	IC50 (HeLa)	Activity (Mus musculus [4])	Activity (Mus musculus [5])	IC50 (HepG2)	IC50 (HL-60)	IC50 [6]	Activity (Mus musculus [7])	Activity (Mus musculus [8])	Activity (Mus musculus [9])	Activity (Mus musculus [10])	Activity (Mus musculus [11])	Activity (Mus musculus [12])	Activity (Mus musculus [13])	Activity (Mus musculus [14])	Activity (Mus musculus [15])
O=C(O)c1cc2c3ccccc3n(Cc3ccccc3)c2c(CCN[C@@H](CO)C(=O)O)n1	35.3%	83.8 µM	1.07 g	210 µM	10.5 mg/g	11.46 g	174 µM	23.5 µM	136 µM	–	–	–	–	–	–	–	–	–
C[C@@H](O)[C@H](NCCc1nc(C(=O)O)cc2c3ccccc3n(Cc3ccccc3)c12)C(=O)O	-29.1%	86.4 µM	2.12 g	221 µM	11.4 mg/g	11.37 g	> 400 µM	50.4 µM	218 µM	Non-toxic	Non-toxic	Non-toxic	Non-toxic	Non-toxic	Non-toxic	Non-toxic	Non-toxic	Non-toxic
O=C(O)c1cc2c3ccccc3n(Cc3ccccc3)c2c(CCN[C@@H](Cc2c[nH]cn2)C(=O)O)n1	9.7%	20 µM	1.49 g	136 µM	11.9 mg/g	11.87 g	70.7 µM	160 µM	14.5 µM	–	–	–	–	–	–	–	–	–
CC(C)[C@@H](NCCc1nc(C(=O)O)cc2c3ccccc3n(Cc3ccccc3)c12)C(=O)O	53.8%	199 µM	0.76 g	290 µM	10.2 mg/g	10.23 g	> 400 µM	> 400 µM	175 µM	–	–	–	–	–	–	–	–	–
O=C(O)c1cc2c3ccccc3n(Cc3ccccc3)c2c(CCN[C@@H](Cc2c[nH]c3ccccc23)C(=O)O)n1	47.2%	57.3 µM	0.85 g	393 µM	11.7 mg/g	11.67 g	107 µM	102 µM	11.7 µM	–	–	–	–	–	–	–	–	–
Nc1ccn([C@@H]2O[C@H](CO)[C@@H](O)[C@@H]2O)c(=O)n1 [CYTARABINE]	54.8%	–	0.74 g	–	–	–	–	–	–	–	–	–	–	–	–	–	–	–
N=C(N)NCCC[C@H](NCCc1nc(C(=O)O)cc2c3ccccc3n(Cc3ccccc3)c12)C(=O)O	37.7%	86.4 µM	1.03 g	259 µM	12.7 mg/g	11.19 g	161 µM	40.9 µM	68.2 µM	Non-toxic	Non-toxic	Non-toxic	Non-toxic	Non-toxic	Non-toxic	Non-toxic	Non-toxic	Non-toxic
CC[C@H](C)[C@H](NCCc1nc(C(=O)O)cc2c3ccccc3n(Cc3ccccc3)c12)C(=O)O	1.6%	69 µM	1.62 g	200 µM	13.6 mg/g	13.56 g	254 µM	33.2 µM	181 µM	Non-toxic	Non-toxic	Non-toxic	Non-toxic	Non-toxic	Non-toxic	Non-toxic	Non-toxic	Non-toxic
